Active and inactive are the calls of the source. Unless noted, the rule behind the calls is not given here.

Series [1] has as its system Rattus norvegicus. The experiment in a line: Anticonvulsant activity against subcutaneous strychnine-induced seizures in Wistar rat at 300 mg/kg, ip after 0.5 hrs. The series is classed as functional, organism-based. Also noted: dose 300 mg/kg. In outline:
(§1)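 Rats; subcutaneous strychnine-induced seizure model with compounds given intraperitoneally at 30, 100 and 300 mg/kg. Activity is checked at 0.5 h and 4.0 h and recorded as the minimal dose active in at least half of the animals. Absence of activity is judged at the 300 mg/kg maximum.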

Series [2] concerns Mus musculus. The series is described as follows: Anticonvulsant activity against maximal electroshock-induced seizures in ip dosed Swiss albino mouse assessed as minimum effective dose after 4 hrs. The series is classed as functional. Particulars: read-out: MED. The essentials:
(§2)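 Mice; compounds given ip at 30, 100 and 300 mg/kg and tested in the maximal electroshock seizure model at 0.5 and 4.0 h after dosing. Read-out is the minimal dose giving protection in half or more of the animals. Absence of activity is judged at the 300 mg/kg maximum.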

Series [3] concerns Rattus norvegicus. The experiment in a line: Anticonvulsant activity against subcutaneous strychnine-induced seizures in Wistar rat at 300 mg/kg, ip after 4 hrs. The series is classed as functional, organism-based. The arrangement: dose 300 mg/kg. The essentials:
as §1

Series [4] has as its system Mus musculus. The series is described as follows: Anticonvulsant activity against subcutaneous pentylenetetrazole-induced seizures in Swiss albino mouse at 300 mg/kg, ip after 4 hrs. The series is classed as functional, organism-based. Also noted: dose 300 mg/kg. The essentials: (§3)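 Mice; subcutaneous pentylenetetrazole seizure screen after ip dosing at 30, 100 and 300 mg/kg, read 0.5 and 4.0 h post-dose. Scored as the lowest dose protecting at least half of the animals. Absence of activity is judged at the 300 mg/kg maximum.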

The test system of series [5] is Mus musculus. The series is described as follows: Anticonvulsant activity against maximal electroshock-induced seizures in ip dosed Swiss albino mouse assessed as minimum effective dose after 0.5 hrs. Particulars: read-out: MED. The series is classed as functional. In outline: as §2
For series [6], the system named is Mus musculus. The series is described as follows: Neurotoxicity in Swiss albino mouse at 300 mg/kg, ip after 0.5 hrs. The series is classed as toxicity, organism-based. Also noted: dose 300 mg/kg, route intraperitoneal. Particulars: in vivo. In outline:
(§4)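 Acute neurotoxicity by rotorod test in mice given 30, 100 and 300 mg/kg ip, assessed 0.5 and 4.0 h after dosing. Reported as the minimal dose producing the effect in half or more of the animals. Absence of activity is judged at the 300 mg/kg maximum.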

For series [7], the system named is Mus musculus. The experiment in a line: Anticonvulsant activity against subcutaneous pentylenetetrazole-induced seizures in Swiss albino mouse at 300 mg/kg, ip after 0.5 hrs. The series is classed as functional, organism-based. Also noted: dose 300 mg/kg. The essentials:
as §3

Series [8] relates to Mus musculus. The experiment in a line: Neurotoxicity in ip dosed Swiss albino mouse assessed as minimum dose required to cause toxicity after 4 hrs. The series is classed as organism-based. Particulars: in vivo. In outline: as §4
Series [9] deals with Mus musculus. The series is described as follows: Anticonvulsant activity against maximal electroshock-induced seizures in Swiss albino mouse at 300 mg/kg, ip after 0.5 hrs. The series is classed as functional, organism-based. The arrangement: dose 300 mg/kg. The essentials:
as §2
(In general: Protection in the maximal electroshock model is a classic sign of anticonvulsant action.)

In series [10] the test system is Mus musculus. The series is described as follows: Neurotoxicity in Swiss albino mouse at 300 mg/kg, ip after 4 hrs. The series is classed as toxicity, organism-based. Also noted: dose 300 mg/kg, route intraperitoneal. Particulars: in vivo. The essentials:
as §4

The test system of series [11] is Mus musculus. The series is described as follows: Anticonvulsant activity against subcutaneous pentylenetetrazole-induced seizures in ip dosed Swiss albino mouse assessed as minimum effective dose after 4 hrs. Particulars: read-out: MED. The series is classed as functional. The essentials: as §3
For series [12], the system named is Mus musculus. The experiment in a line: Anticonvulsant activity against maximal electroshock-induced seizures in Swiss albino mouse at 300 mg/kg, ip after 4 hrs. The series is classed as functional, organism-based. Also noted: dose 300 mg/kg. In outline: as §2
The test system of series [13] is Rattus norvegicus. The experiment in a line: Anticonvulsant activity against subcutaneous strychnine-induced seizures in ip dosed Wistar rat assessed as minimum effective dose after 4 hrs. The series is classed as functional. Particulars: read-out: MED. The essentials:
as §1

In the case of `C/C(=N/NC(=O)Nc1nnc(COc2ccc3ccccc3c2)o1)c1ccc(O)cc1`, the MED result in the series with Rattus norvegicus [1], with Rattus norvegicus [3], with Mus musculus [4] and in the series on Mus musculus [7] was “inactive” each time. The minimal effective dose in the series on Mus musculus [2] is 300 mg/kg; in the series on Mus musculus [5], 100 mg/kg. The Activity entry with Mus musculus [6] was “Non-toxic”; in the series with Mus musculus [8], 300 mg/kg.
For `O=C(N/N=C\c1ccccc1)Nc1nnc(COc2ccc3ccccc3c2)o1`, the MED result with Rattus norvegicus [1], with Rattus norvegicus [3], in the series with Mus musculus [4], in the series with Mus musculus [9] and in the series with Mus musculus [7] was “inactive” each time. Further, the minimal effective dose with Mus musculus [2] was found to be 300 mg/kg. The Activity entry in the series with Mus musculus [6] is “Non-toxic”; with Mus musculus [8], 300 mg/kg.
Regarding `C/C(=N/NC(=O)Nc1nnc(COc2ccc3ccccc3c2)o1)c1ccc(Cl)cc1`, the MED entry in the series with Rattus norvegicus [1], in the series on Rattus norvegicus [3], with Mus musculus [9], with Mus musculus [12] and in the series on Mus musculus [7] was “inactive” in each case. Also, the Activity result in the series on Mus musculus [10] and in the series on Mus musculus [6] was “Non-toxic” each time. In the series on Mus musculus [11], the minimal effective dose was determined as 300 mg/kg.
On to `O=C(N/N=C\c1cccc(O)c1)Nc1nnc(COc2ccc3ccccc3c2)o1`, for which the MED result with Rattus norvegicus [1], with Rattus norvegicus [3], in the series with Mus musculus [9] and in the series on Mus musculus [7] was “inactive” throughout. Further, the minimal effective dose with Mus musculus [2] and with Mus musculus [11] was 300 mg/kg in each case. The Activity entry in the series with Mus musculus [6] was “Non-toxic”; with Mus musculus [8] it was 300 mg/kg.
On to `CN(C)c1ccc(/C=N\NC(=O)Nc2nnc(COc3ccc4ccccc4c3)o2)cc1`, for which the MED entry in the series on Rattus norvegicus [1], with Rattus norvegicus [3], in the series on Mus musculus [4] and in the series with Mus musculus [7] was “inactive” in each case. Also, the minimal effective dose in the series with Mus musculus [2] is 300 mg/kg; in the series with Mus musculus [5] it was 100 mg/kg. Besides, the Activity result in the series on Mus musculus [6] was “Non-toxic”; in the series on Mus musculus [8] it was 300 mg/kg.
On to `COc1ccc(/C(=N\NC(=O)Nc2nnc(COc3ccc4ccccc4c3)o2)c2ccccc2)cc1`, for which the MED result in the series on Rattus norvegicus [1], with Rattus norvegicus [3], in the series on Mus musculus [4], with Mus musculus [9] and in the series on Mus musculus [7] was “inactive” in each case. Also, the minimal effective dose in the series with Mus musculus [2] stood at 300 mg/kg. The Activity entry in the series with Mus musculus [6] is “Non-toxic”; in the series on Mus musculus [8], 300 mg/kg.
As to `C/C(=N/NC(=O)Nc1nnc(COc2ccc3ccccc3c2)o1)c1ccc(N)cc1`, the MED entry in the series on Rattus norvegicus [1], with Mus musculus [9] and in the series on Mus musculus [7] was “inactive” in each case. In addition, the minimal effective dose in the series on Mus musculus [2], in the series on Rattus norvegicus [13] and in the series on Mus musculus [11] was 300 mg/kg throughout. In addition, the Activity result with Mus musculus [10] and with Mus musculus [6] was “Non-toxic” each time.
For the compound `Cc1ccc(/C=N\NC(=O)Nc2nnc(COc3ccc4ccccc4c3)o2)cc1`, the MED entry with Rattus norvegicus [1], in the series on Rattus norvegicus [3], in the series on Mus musculus [4], in the series with Mus musculus [9] and with Mus musculus [7] was “inactive” throughout. The minimal effective dose in the series with Mus musculus [2] was 300 mg/kg. For the same compound, the Activity entry in the series with Mus musculus [10] and with Mus musculus [6] was “Non-toxic” throughout.
As to `COc1ccc(/C=N\NC(=O)Nc2nnc(COc3ccc4ccccc4c3)o2)cc1`, the MED result with Rattus norvegicus [1], in the series with Rattus norvegicus [3], in the series with Mus musculus [9], in the series on Mus musculus [12] and in the series on Mus musculus [7] was “inactive” throughout. Also, the Activity result in the series with Mus musculus [10] and in the series on Mus musculus [6] was “Non-toxic” in each case. In addition, the minimal effective dose with Mus musculus [11] worked out at 300 mg/kg.

The values are drawn from ChEMBL document CHEMBL1177802, “Novel semicarbazones based 2,5-disubstituted-1,3,4-oxadiazoles: one more step towards establishing four binding site pharmacophoric model hypothesis for anticonvulsant activity” (Bioorg Med Chem Lett, 2010).
